Series [1] has as its system Schistosoma mansoni. Briefly: Concentration required to kill 50% of 42 day old worms 5 days after drug treatment. The settings on record: Puerto Rican, 120 h. Type of series: functional, organism-based. The gist of the method: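 Adult S. mansoni were perfused from CD1 mice 6 weeks post-infection and washed. They were cultured 3 pairs per well in 1 mL DMEM with 2 mM glutamine, penicillin/streptomycin and 10% FCS […] at 37 °C, 5% CO2. Viability of individual worms was scored on day 5 (120 h).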

The nature of series [2]: Concentration of drug in plasma at 24h following oral drug adminstration at given dose. Determined by LCMS/MS. Type of series: ADME, organism-based. The settings on record: CD1, mouse. The gist of the method: (§1)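 Plasma sampled from the mice of the efficacy experiments, each animal sampled once: one animal per group at 1, 4 and 8 h, two per group at 24 h. Plasma prepared by acetonitrile protein precipitation and analysed by LC-MS against a 10-point calibration line spiked in blank matrix, with QCs at three or more levels.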

Series [3] is described as follows: Partition coefficient of compound between n-octanol and PBS (pH7.4). Type of series: physicochemical. The settings on record: octanol/water, pH 7.4. The method in brief: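 Shake-flask method using octanol and PBS pH 7.4, each pre-saturated with the other. Compound was shaken 2 h at 850 rpm, 25 °C, then the phases were separated by centrifugation and both layers diluted and analysed by LC-MS/MS. LogD = log(octanol AUC × relative dilution / buffer AUC).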

Series [4] can be described thus: Mean plasma concentration at 4h in Swiss albino male mice at […] per compound (administered orally in a mixture of 5 compounds to 3 mice) assessed by LCMS/MS. Type of series: ADME, organism-based. The settings on record: mouse, po.
Series [5] can be described thus: Concentration required to kill 50% HepG2 cells as detected by MTT staining. In kind it is toxicity, cell-based. The settings on record: homo sapiens, read-out: TC50 (the source's name).
A short description of series [6]: Mean observed clearance in Swiss albino male mice at 1 mg/kg per compound (administered iv in a mixture of 5 compounds to 3 mice) assessed by LCMS/MS. In kind it is ADME, organism-based. The settings on record: male, Swiss albino, mouse, in vivo, read-out: Clearance (converted). The gist of the method:
(§2)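 Male Swiss albino mice (~30 g), 3 per experiment, mostly dosed as mixtures of 5 compounds iv via the lateral tail vein. Vehicle: 10% DMSO/90% 50 mM Na2HPO4 with 0.5% Tween-80. Blood sampled at 5, 15, 30 min and 1, 2, 4, 8, 24 h. Plasma stored at −20 °C and quantified by LC-MS after acetonitrile precipitation.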

The nature of series [7]: Solubility at 25 degC of compound (diluted from DMSO) in PBS at pH 7.4 determined after 24h (1h sonication, 22h shaking, 1h sonication) by LCMS/MS. Type of series: physicochemical.
Series [8] in a line: Mean plasma concentration at 24h in Swiss albino male mice at […] per compound (administered orally in a mixture of 5 compounds to 3 mice) assessed by LCMS/MS. Type of series: ADME, organism-based. The settings on record: mouse, po.
Series [9] in a line: Solubility at 25 degC of compound (diluted from DMSO) in FeSSIF at pH 5.0 (11.2 g/l of SIF powder [Na-taurocholate: 15.0mM, Lecithin:3.75mM, Pancreatin:40mg/ml], 4.04 g/l of NaOH, 8.65 g/l Glacial Acetic Acid, 11.87 g/l NaCl) determined after 24h (1h sonication, 22h shaking, 1h sonication) by LCMS/MS. Type of series: physicochemical.
Series [10] can be described thus: Mean volume of distribution at steady state in Swiss albino male mice at 1 mg/kg per compound (administered iv in a mixture of 5 compounds to 3 mice) assessed by LCMS/MS. Type of series: ADME, organism-based. The settings on record: mouse, in vivo, read-out: Volume. The gist of the method: (§3)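 Male Swiss albino mice (~30 g), 3 per experiment, mostly dosed as mixtures of 5 compounds iv via the lateral tail vein. Vehicle: 10% DMSO/90% 50 mM Na2HPO4 with 0.5% Tween-80. Plasma stored at −20 °C and quantified by LC-MS after acetonitrile precipitation.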

Series [11] in a line: Concentration of drug in plasma at 4h following oral drug adminstration at given dose. Determined by LCMS/MS. In kind it is ADME, organism-based. The settings on record: CD1, mouse. The method in brief:
as §1

Series [12] can be described thus: Mean time to peak plasma concentration in Swiss albino male mice at […] per compound (administered orally in a mixture of 5 compounds to 3 mice) assessed by LCMS/MS. In kind it is ADME, organism-based. The settings on record: mouse, po.
Series [13] can be described thus: Percentage of parent compound remaining after incubation for 90 minutes with cyropreserved mouse hepatocytes at a concentration of 1uM compound and […], determined by LCMS. Type of series: ADME, tissue-based, Hepatocyte. Particulars: cryopreserved mouse hepatocytes, read-out: Stability. The gist of the method: (§4)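 Compound was incubated at 1 µM final (2 µM working solution mixed 1:1 with hepatocyte suspension) in supplemented KHB pH 7.4. Conditions: 37 °C, 5% CO2, gentle mixing, duplicates. Reaction quenched with ice-cold acetonitrile containing standard; analysed by LC-MS/MS. % remaining = AUC at t / AUC at T0.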

Series [14] concerns Schistosoma mansoni. Description: Concentration required to kill 50% of 21 day old worms 5 days after drug treatment. Type of series: functional, organism-based. Particulars: Puerto Rican, 120 h. The method in brief: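 Juvenile S. mansoni (Puerto Rican strain) were perfused from CD1 mice 3 weeks post-infection and washed. They were cultured 6–8 per well in 200 µL DMEM with 2 mM glutamine, penicillin/streptomycin and 10% FCS at 37 °C, 5% CO2. Viability of individual worms was scored on day 5 after dosing (120 h).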

Series [15] can be described thus: Solubility at 25 degC of compound (diluted from DMSO) in FaSSIF at pH 6.5 (2.24 g/l of SIF powder [Na-taurocholate: 3.0mM, Lecithin:0.75mM, Pancreatin:10mg/ml], 0.42 g/l of NaOH, 4.4 g/l NaH₂PO₄ monobasic dihydrate, 6.19 g/l NaCl) determined after 24h (1h sonication, 22h shaking, 1h sonication) by LCMS/MS. In kind it is physicochemical.
The nature of series [16]: Percentage of parent compound remaining after incubation for 90 minutes with cyropreserved human hepatocytes at a concentration of 1uM compound and 1 million cells/uL, determined by LCMS/MS. In kind it is ADME, tissue-based, Hepatocyte. The settings on record: cryopreserved human hepatocytes, read-out: Stability. The gist of the method:
as §4

The test system of series [17] is Schistosoma mansoni. Briefly: Percentage of worms remaining following treatment of female CD1 mice infected with S. mansoni worms (21 day old - juvenile or 42 day old - adult) with compound by oral gavage. Worms were recovered by portal perfusion with citrate saline 8-14 days post treatment and counted. Percentages are from a mean of 5 or 6 animals. In kind it is functional, Mus musculus. More on the design: concentration or dose not given beside the values. The method in brief: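 Female CD1 mice were infected subcutaneously with 150 cercariae and treated at day 21 (juvenile) or day 42 (adult). Single oral gavage, or two doses 12 h apart, given in 7% Tween-80/3% ethanol/water (sonicated) or in 1:19 DMSO:corn oil. Controls received vehicle only. Worm recoveries are group means, n = 5–6.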

Series [18] in a line: Mean half-life in Swiss albino male mice at 1 mg/kg per compound (administered iv in a mixture of 5 compounds to 3 mice) assessed by LCMS/MS. Type of series: ADME, organism-based. The settings on record: mouse, in vivo. The gist of the method: as §3
Series [19] can be described thus: Plasma protein binding determined at 10uM by LC-MS/MS. In kind it is ADME, cell-free. The gist of the method: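 Equilibrium dialysis of plasma spiked at 10 µM (0.1% DMSO) against PBS pH 7.4, 6 h at 37 °C, duplicates. Both chambers analysed by LC-MS/MS after acetonitrile precipitation. % free = buffer/plasma area ratio; recovery also calculated.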
A short description of series [20]: Mean AUC inf in Swiss albino male mice at 1 mg/kg per compound (administered iv in a mixture of 5 compounds to 3 mice) assessed by LCMS/MS. Type of series: ADME, organism-based. Particulars: male, Swiss albino, mouse, in vivo. The gist of the method:
as §2

A short description of series [21]: Mean oral bioavailability in Swiss albino male mice at […] per compound (administered in a mixture of 5 compounds to 3 mice) assessed by LCMS/MS. Note: dose 2.5 mg/kg. In kind it is ADME, organism-based. Particulars: male, Swiss albino, mouse, in vivo, read-out: Bioavailability.

≈ marks a conversion by molar mass, not a printed value.

For the compound `CCc1nc2cnc(-c3ccc(F)c(C(F)(F)C(F)(F)F)c3)cn2c1-c1c(F)cc(O)cc1F`, the EC50 (as a rule, the concentration at which the effect is half-maximal) with Schistosoma mansoni [1] was found to be 9.11 nM; in the series on Schistosoma mansoni [14], 13.6 nM. The concentration at 24 h was 10.4 ng/mL in series [2] and 123 ng/mL in [8]. In addition, the Lipophilicity in [3] is recorded as 6.33 =. The results for the concentration at 4 h in [4] and in series [11] were 208 ng/mL and 104 ng/mL, respectively. In addition, the CC50 in series [5] came out at 7230 nM. Also, the clearance (as a rule, the rate of elimination divided by the concentration) in series [6] was 3.82 mL/min/kg. Further, the solubility (kinetic) (in general, the concentration staying in solution when a stock, usually in DMSO, is diluted into the medium) at 24 h in series [7] came out at 0.742 µM (≈ 0.362 µg/mL); in series [9] it was 200 µM (≈ 97.5 µg/mL); in [15], 111 µM (≈ 54.1 µg/mL). Also, the Vd in series [10] turned out to be 7.32 L/kg. Also, in [12], the Tmax (commonly the time at which the peak concentration occurs) came out at 0.25 h. Also, the remaining at 1.5 h, 1 µM in series [13] came out at 61.5%; in [16] it was 41.7%. Moreover, the Efficacy with Schistosoma mansoni [17] was 49.1%. Further, the half-life (usually the time in which the quantity being followed falls by half) in series [18] is 24.7 h. Further, the Binding in [19] (human) is 99.9955%; in [19] (mouse) it was 99.9935%. In addition, the AUC(0-inf) (commonly total exposure, with the tail of the curve extrapolated) in [20] stood at 2210 ng·h/mL. The bioavailability (usually dose-corrected exposure relative to a reference, in per cent) in series [21] is 83.2%.

The values are drawn from ChEMBL document CHEMBL4651341, “The discovery of a novel series of compounds with single-dose efficacy against juvenile and adult Schistosoma species” (PLoS Negl Trop Dis, 2021).
